Assay results taken from ChEMBL document CHEMBL1125226, “Antineoplastic activity of didemnin congeners: nordidemnin and modified chain analogues” (1991).
≈ marks a conversion by molar mass, not a printed value.

Columns and labels:
[1] = system: B16; test: Antitumor activity against B16 melanoma from B6 D2 F1 female mice evaluated as average weight change of animals between day 1 and day 5 after tumor implementation at a dose of 0.50 mg/kg/day; assay type: functional, Mus musculus
Procedure, shortened: (§1)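 B16 melanoma in B6D2F1 female mice: 0.5 mL of tumor homogenate (1 g in 9 mL 0.9% saline) was given ip on day 0. Ip dosing was on days 1, 5 and 9. The readout was the average body weight change between day 1 and day 5 after tumor implantation.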

[2] = system: B16; test: Antitumor activity against B16 melanoma from B6 D2 F1 female mice evaluated as the number of survivors on day 5 at a dose of 0.06 mg/kg/day; assay type: functional, Mus musculus
Procedure, shortened: (§2)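 B6D2F1 female mice (C57BL/6 ♀ × DBA/2 ♂) implanted ip on day 0 with 0.5 mL of B16 tumor suspension (1 g homogenized in 9 mL 0.9% saline). Dosing ip on days 1, 5 and 9. Day-5 survivors give toxicity. Median survival of treated vs control mice gives T/C%, with ≥125% significant.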

[3] = system: L1210; test: Antitumor activity against L1210 Lymphoid Leukemia from CDF1 female mice as average weight change of animals between day 1 and day 5 after tumor implementation at a dose of 0.50 mg/kg/day; assay type: functional, Mus musculus
Procedure, shortened: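 CDF1 female mice (BALB/c × DBA/2) received 10⁵ L1210 cells ip on day 0. Drug was dissolved in 2% methanol and given ip on days 1, 5 and 9, to 10 mice per group. Weights were taken on days 1 and 5, and the mean change was reported.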

[4] = system: L1210; test: Antitumor activity against L1210 Lymphoid Leukemia from CDF1 female mice (T/C) as median survival time of treated mice (T) over that of control mice (C) at a dose of 0.50 mg/kg/day; assay type: functional, Mus musculus
Procedure, shortened: (§3)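 L1210 leukemia, 10⁵ cells ip on day 0 into CDF1 female mice (BALB/c ♀ × DBA/2 ♂). Drug in 2% methanol given ip on days 1, 5 and 9, 10 mice per group. Survivors and body weight recorded on days 1 and 5, with toxicity as survivors on day 5. Deaths followed for 30 days. T/C = treated/control median survival time, significant at ≥125%.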

[5] = system: P388; test: Antitumor activity (T/C) was evaluated from the median survival time of treated mice (T) over that of control mice (C) at a dose of 0.12 mg/kg/day; assay type: functional, Mus musculus
Procedure, shortened: (§4)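 CDF1 female mice (BALB/c ♀ × DBA/2 ♂) given 10⁶ P388 cells ip on day 0. Drug in 2% methanol given ip on days 1, 5 and 9, 10 mice per group and more controls. Toxicity is survivors on day 5, with weight change between days 1 and 5. Mortality followed 30 days. T/C% is treated over control median survival (NCI method), significant at ≥125%.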

[6] = system: B16; test: Antitumor activity against B16 melanoma from B6 D2 F1 female mice(T/C) was evaluated from the median survival time of treated mice (T) over that of control mice (C) at a dose of 0.03 mg/kg/day; assay type: functional, Mus musculus; procedure, shortened: as §2
[7] = system: B16; test: Antitumor activity against B16 melanoma from B6 D2 F1 female mice as Median survival time of treated mice at a dose of 0.03 mg/kg/day (repeated ip injections, day 1-9); assay type: functional, Mus musculus; settings: route intraperitoneal
Procedure, shortened: (§5)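 B16 melanoma homogenate (1 g tumor in 9 mL 0.9% saline), 0.5 mL implanted ip on day 0 in B6D2F1 female mice (C57BL/6 ♀ × DBA/2 ♂). Treatment ip once daily from day 1 to day 9. Toxicity scored as survivors on day 5. Median survival recorded and T/C computed as treated/control median survival, ≥125% significant.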

[8] = system: P388; test: Average weight change of animals between day 1 and day 5 after tumor implementation at a dose of 1 mg/kg/day; assay type: functional, Mus musculus
Procedure, shortened: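 P388 leukemia: CDF1 female mice were inoculated ip with 10⁶ cells on day 0. Treatment in 2% methanol was given ip on days 1, 5 and 9, with 10 mice per group and a larger control group. Body weight was recorded on days 1 and 5 post-implant, and the average change was reported.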

[9] = system: B16; test: Antitumor activity against B16 melanoma from B6 D2 F1 female mice evaluated as average weight change of animals between day 1 and day 5 after tumor implementation at a dose of 0.03 mg/kg/day; assay type: functional, Mus musculus; procedure, shortened: as §1
[10] = system: B16; test: Antitumor activity against B16 melanoma from B6 D2 F1 female mice as average weight change of animals between day 1 and day 5 after tumor implementation at a dose of 0.06 mg/kg/day (repeated ip injections, day 1-9); assay type: functional, Mus musculus; settings: route intraperitoneal
Procedure, shortened: (§6)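 B6D2F1 female mice (C57BL/6 × DBA/2) were implanted ip on day 0 with 0.5 mL of B16 suspension (1 g tumor homogenized in 9 mL 0.9% saline). Ip treatment was given once daily, day 1 to day 9. Body weight was recorded on days 1 and 5 after implantation, and the mean change per group was reported.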

[11] = system: B16; test: Antitumor activity against B16 melanoma from B6 D2 F1 female mice evaluated as Median survival time of treated mice at a dose of 0.06 mg/kg/day (repeated ip injections, day 1-9); assay type: functional, Mus musculus; settings: route intraperitoneal; procedure, shortened: as §5
[12] = system: P388; test: Antitumor activity against P388 Leukemia from CDF1 female mice evaluated as the number of survivors on day 5 at a dose of 0.50 mg/kg/day; assay type: functional, Mus musculus
Procedure, shortened: (§7)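 CDF1 female mice (BALB/c × DBA/2) inoculated ip with 10⁶ P388 cells on day 0. Drug given ip in 2% methanol on days 1, 5 and 9. Ten mice per dose group, with a larger control group. Body weight and survival were recorded on days 1 and 5, with toxicity taken as survivors on day 5. Mortality was followed for 30 days to give median survival time.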

[13] = system: P388; test: Antitumor activity against P388 Leukemia from CDF1 female mice evaluated as the number of survivors on day 5 at a dose of 0.03 mg/kg/day; assay type: functional, Mus musculus; procedure, shortened: as §7
[14] = system: B16; test: Antitumor activity against B16 melanoma from B6 D2 F1 female mice as average weight change of animals between day 1 and day 5 after tumor implementation at a dose of 0.03 mg/kg/day (repeated ip injections, day 1-9); assay type: functional, Mus musculus; settings: route intraperitoneal; procedure, shortened: as §6
[15] = system: L1210; test: In vitro cytostatic activity determined on L1210 leukemia cells at 24 hours.; assay type: functional; settings: Mus musculus, L1210, 24 h; read-out: ID50 (the source's name)
Procedure, shortened: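 Log-phase L1210 cells were seeded at 0.8 × 10⁵ cells/mL in RPMI 1640 with 20% heat-inactivated horse serum, 2 mmol/L L-glutamine, streptomycin and penicillin. Drugs in ethanol (0.5% final) were tested at several concentrations.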

[16] = system: B16; test: Antitumor activity against B16 melanoma from B6 D2 F1 female mice(T/C) as median survival time of treated mice (T) over that of control mice (C) at a dose of 0.50 mg/kg/day (repeated ip injections, day 1-9); assay type: functional, Mus musculus; settings: route intraperitoneal; procedure, shortened: as §5
[17] = system: B16; test: Antitumor activity against B16 melanoma from B6 D2 F1 female mice evaluated as the number of survivors on day 5 at a dose of 0.03 mg/kg/day; assay type: functional, Mus musculus; procedure, shortened: as §2
[18] = system: P388; test: Antitumor activity (T/C) was evaluated from the median survival time of treated mice (T) over that of control mice (C) at a dose of 0.06 mg/kg/day; assay type: functional, Mus musculus; procedure, shortened: as §4
[19] = system: B16; test: Antitumor activity against B16 melanoma from B6 D2 F1 female mice evaluated as the number of survivors on day 5 at a dose of 0.03 mg/kg/day (repeated ip injections, day 1-9); assay type: functional, Mus musculus; settings: route intraperitoneal; procedure, shortened: as §5
[20] = system: L1210; test: Antitumor activity against L1210 Lymphoid Leukemia from CDF1 female mice evaluated as the number of survivors on day 5 at a dose of 0.50 mg/kg/day; assay type: functional, Mus musculus; procedure, shortened: as §3
[21] = system: B16; test: Antitumor activity against B16 melanoma from B6 D2 F1 female mice evaluated as the number of survivors on day 5 at a dose of 0.50 mg/kg/day (repeated ip injections, day 1-9); assay type: functional, Mus musculus; settings: route intraperitoneal; procedure, shortened: as §5

With COc1ccc(C[C@H]2C(=O)O[C@H](C)[C@H](NC(=O)[C@@H](CC(C)C)N(C)C(=O)C3CCCN3C(=O)[C@@H](C)O)C(=O)NC(C(C)C)[C@H](O)CC(=O)O[C@@H](C(C)C)C(=O)[C@H](C)C(=O)N[C@@H](CC(C)C)C(=O)N3CCC[C@H]3C(=O)N2C)cc1 (stereo partly specified) [NORDIDEMNIN] the Body weight change [1] was -0.9 g, the Toxicity [2] was 1 and the Body weight change [3] was -0.9 g. For the same compound, the T/C [4] was 117%, the T/C [5] was 133% and the T/C [6] was 101%. The “median survival time, days” value [7] was 26.5, the Body weight change [8] was -2.3 g and the Body weight change [9] was 0 g. The Body weight change [10] was -0.3 g, the “median survival time, days” value [11] was 27.8 and the Toxicity [12] was 1. It also gave a Toxicity [13] of 1, a Body weight change [14] of -0.1 g and an IC50 [15] of 3.6 ng/mL (≈ 3.28 nM). The T/C [16] was 52%, the Toxicity [17] was 1 and the T/C [18] was 123%. The Toxicity [19] was 0.9, the Toxicity [20] was 1 and the Toxicity [21] was 1.
